Structures can show the parent of a compound that is named as a salt.
Experiments:
[1] = molecular target: T1, Glycogen phosphorylase, muscle form (Oryctolagus cuniculus, UniProt P00489); assay: Inhibition of rabbit muscle glycogen phosphorylase a
T1 sequence (P00489 whole entry): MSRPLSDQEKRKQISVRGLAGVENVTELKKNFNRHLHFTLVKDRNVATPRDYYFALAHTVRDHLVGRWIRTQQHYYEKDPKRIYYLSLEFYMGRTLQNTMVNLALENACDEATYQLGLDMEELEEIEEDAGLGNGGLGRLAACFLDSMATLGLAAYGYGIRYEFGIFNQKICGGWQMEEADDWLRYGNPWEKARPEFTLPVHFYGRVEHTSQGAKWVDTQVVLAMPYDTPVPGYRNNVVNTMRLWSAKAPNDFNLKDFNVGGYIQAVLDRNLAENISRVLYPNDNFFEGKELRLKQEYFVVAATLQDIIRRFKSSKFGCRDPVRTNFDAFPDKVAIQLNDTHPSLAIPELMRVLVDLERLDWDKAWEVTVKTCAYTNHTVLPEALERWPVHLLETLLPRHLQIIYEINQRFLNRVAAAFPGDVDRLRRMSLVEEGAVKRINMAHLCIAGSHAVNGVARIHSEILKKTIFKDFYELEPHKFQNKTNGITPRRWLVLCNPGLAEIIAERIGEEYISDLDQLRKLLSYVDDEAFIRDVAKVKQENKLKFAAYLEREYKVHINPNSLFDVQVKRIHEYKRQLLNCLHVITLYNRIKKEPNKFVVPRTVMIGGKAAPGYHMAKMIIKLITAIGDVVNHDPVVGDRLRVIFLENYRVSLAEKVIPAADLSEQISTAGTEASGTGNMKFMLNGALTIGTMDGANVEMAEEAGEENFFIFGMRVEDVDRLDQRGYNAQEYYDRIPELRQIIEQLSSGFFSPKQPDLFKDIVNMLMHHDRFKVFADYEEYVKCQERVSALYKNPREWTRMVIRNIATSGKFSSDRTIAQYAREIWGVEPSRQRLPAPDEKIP

[2] = test system: Human immunodeficiency virus 1; assay: Antiviral activity against Human immunodeficiency virus 1 NL4-3 infected in MT4 lymphocytes assessed as p24 antigen level by ELISA; assay type: functional, organism-based
Outline: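 HIV-1 NL4-3 variants at MOI 0.01 infect MT-4 cells in a replication screening assay run in 96-well format.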

[3] = test system: MT4; assay: Cytotoxicity against human MT4 lymphocytes after 48 hrs by MTT assay; assay type: cell-based
[4] = test system: BGC-823; assay: Cytotoxicity against human BGC823 cells after 48 hrs by MTT assay; assay type: functional, cell-based
Outline: (§1)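 Cells seeded and allowed to adhere at 37 °C in a CO2 incubator, then exposed for 48 h to 0.0001, 0.0005, 0.001, 0.005, 0.01, 0.05 or 0.1 mmol·L−1 compound. MTT (5%) added for a further 4 h, absorbance read at 570 nm.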

[5] = test system: A549; assay: Cytotoxicity against human A549 cells after 48 hrs by MTT assay; assay type: functional, cell-based; settings: A549, 48 h; outline: as §1
[6] = test system: HeLa; assay: Cytotoxicity against human HeLa cells after 48 hrs by MTT assay; assay type: functional, cell-based; outline: as §1
[7] = test system: MCF7; assay: Cytotoxicity against human MCF7 cells after 48 hrs by MTT assay; assay type: functional, cell-based; settings: MCF7, 48 h; outline: as §1
[8] = test system: PC-3; assay: Cytotoxicity against human PC3 cells after 48 hrs by MTT assay; assay type: functional, cell-based; outline: as §1
[9] = Therapeutic index, ratio of IC50 for human lymphocytes to EC50 for Human immunodeficiency virus 1 NL4-3; settings: read-out: TI
[10] = Homo sapiens, BGC-823, 48 h, read-out: IC50
[11] = Homo sapiens, HeLa, 48 h, read-out: IC50
[12] = Homo sapiens, PC-3, 48 h, read-out: IC50
[13] = Human immunodeficiency virus 1, NL4-3, read-out: EC50
[14] = Homo sapiens, MT4, 48 h, read-out: IC50

Structure (SMILES)	IC50 ([1]; read-out: IC50) [µM]	EC50 [2]	IC50 ([3]; mt4)	IC50 ([4]; bgc-823)	IC50 [5] [µM]	IC50 ([6]; hela)	IC50 [7] [µM]	IC50 ([8]; pc-3)	IC50 [4, 10] [µM]	IC50 [6, 11] [µM]	IC50 [8, 12] [µM]	EC50 [2, 13] [µM]	IC50 [3, 14] [µM]	selectivity ratio [9]	IC50 [1]
C=C(C)[C@@H]1CC[C@]2(CO)CC[C@]3(C)[C@H](CC[C@@H]4[C@@]5(C)CC[C@H](O)C(C)(C)[C@@H]5CC[C@]43C)[C@@H]12 [BETULIN]	41.5	Not Active	Not Active												
C=C(C)[C@@H]1CC[C@]2(COC(c3ccccc3)(c3ccccc3)c3ccccc3)CC[C@]3(C)[C@H](CC[C@@H]4[C@@]5(C)[C@H](C(=O)OC)[C@H](OC(C)=O)C(C)(C)[C@@H]5CC[C@]43C)[C@@H]12	15.2	Not Active	Not Active	Not Active	892	Not Active	565	Not Active							
C=C(C)[C@@H]1CC[C@]2(C=O)CC[C@]3(C)[C@H](CC[C@@H]4[C@@]5(C)[C@H](C(=O)OC)[C@H](OC(C)=O)C(C)(C)[C@@H]5CC[C@]43C)[C@@H]12	53.8	Not Active	Not Active		194		32.5		12.7	105	8.51				
C=C(C)[C@@H]1CC[C@]2(C(=O)O)CC[C@]3(C)[C@H](CC[C@@H]4[C@@]5(C)[C@H](C(=O)O)[C@H](O)C(C)(C)[C@@H]5CC[C@]43C)[C@@H]12 [EPICEANOTHIC ACID]	194				16.8		87.2		2.41		19.7	15.6	38.9	2.49	
C=C(C)[C@@H]1CC[C@]2(COC(c3ccccc3)(c3ccccc3)c3ccccc3)CC[C@]3(C)[C@H](CC[C@@H]4[C@@](C)(CC(=O)O)[C@H](C(C)(C)C(=O)O)CC[C@]43C)[C@@H]12	0.21			Not Active	136	Not Active	560				6.75				
C=C(C)[C@@H]1CC[C@]2(C(=O)O)CC[C@]3(C)[C@H](CC[C@@H]4[C@@]5(C)[C@H](C(=O)OC)[C@H](OC(C)=O)C(C)(C)[C@@H]5CC[C@]43C)[C@@H]12	46.4	Not Active	Not Active		0.89		0.33		7.64	56.7	10.8				
COc1cccc2c1C(=O)c1c(O)c3c(c(O)c1C2=O)C[C@@](O)(C(=O)CO)C[C@@H]3O[C@H]1C[C@H](N)[C@H](O)[C@H](C)O1 [DOXORUBICIN HYDROCHLORIDE]					0.54		1.65				0.68				
C=C(C)[C@@H]1CC[C@]2(CO)CC[C@]3(C)[C@H](CC[C@@H]4[C@@]5(C)[C@H](C(=O)OC)[C@H](OC(C)=O)C(C)(C)[C@@H]5CC[C@]43C)[C@@H]12		Not Active	Not Active		62.9		604		25.9		66.3				Not Active
C=C(C)[C@@H]1CC[C@]2(C(=O)O)CC[C@]3(C)[C@H](CC[C@@H]4[C@@]5(C)CC[C@H](OC(=O)CC(C)(C)C(=O)O)C(C)(C)[C@@H]5CC[C@]43C)[C@@H]12 [BEVIRIMAT]												0.082	15.2	185	
C=C(C)[C@@H]1CC[C@]2(COC(c3ccccc3)(c3ccccc3)c3ccccc3)CC[C@]3(C)[C@H](CC[C@@H]4[C@@](C)(CC(=O)OC)[C@H](C(C)(C)C(=O)OC)CC[C@]43C)[C@@H]12	2.87				996		374		9.54	17.1	5.32				
C=C(C)[C@@H]1CC[C@]2(COC(c3ccccc3)(c3ccccc3)c3ccccc3)CC[C@]3(C)[C@H](CC[C@@H]4[C@@]5(C)[C@H](C(=O)OC)[C@H](O)C(C)(C)[C@@H]5CC[C@]43C)[C@@H]12	20.1				770	Not Active	398	Not Active							
